Experimental data from ChEMBL document CHEMBL1135512 (J Med Chem, 2002).

What was measured:
Plasmodium falciparum [1] = assay: In vitro inhibitory activity against multidrug-resistant Plasmodium falciparum W2 Indochina; type: functional, organism-based
Outline: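 Clone W2 (Indochina), sorbitol-synchronized, was grown in RPMI 1640 with 10% human serum, 25 mM HEPES and 25 mM NaHCO3, at final parasitemia 0.5% and hematocrit 1.5%. The drug was present for 48 h at 37 °C under 10% O2/6% CO2/84% N2. Growth was read as 3H-hypoxanthine uptake (1 μCi/well). IC50 came from nonlinear regression of log-dose/response as the geometric mean with 95% CI.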

[2] = Partition coefficient (logP); type: physicochemical; conditions: octanol/water
Plasmodium falciparum [3] = assay: Accumulation coefficient of chloroquine at 1 uM-10 uM of DEEA against Plasmodium falciparum W2; type: functional
Outline: (§1)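 W2 infected erythrocytes were suspended in RPMI 1640 with 25 mM HEPES and 25 mM NaHCO3 (2% parasitemia, 2% hematocrit). They were mixed over silicone oil with buffer holding [3H]CQ (26 Ci/mmol) plus DEEA at 1 or 10 μM. Incubation was 1 h at 37 °C under 10% O2/6% CO2/84% N2, followed by 1 min centrifugation. Ratio = parasite [3H]CQ (infected minus uninfected cells) / same-volume buffer.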

[4] = Partition coefficient (logD7.0); type: physicochemical; conditions: octanol/water
Plasmodium falciparum [5] = assay: Concentration required to reduce chloroquine IC50 by 50%; type: functional, organism-based
Outline: (§2)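 Synergy isotopic microtest on sorbitol-synchronized W2 (Indochina) and 3D7 in RPMI 1640 with 10% human serum, HEPES/NaHCO3, parasitemia 0.5%, hematocrit 1.5%. CQ was combined with subinhibitory fixed DEEA concentrations, and 3H-hypoxanthine was added for 48 h at 37 °C under 10% O2/6% CO2/84% N2. Reversal IC50 is the DEEA concentration halving CQ IC50, found by nonlinear regression of log-dose/IC50.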

Plasmodium falciparum [6] = assay: Percent reversal against Plasmodium falciparum W2 at 1 uM DEEA; type: functional
[7] = Cytotoxicity against Chinese hamster ovary cells; type: cell-based, Cricetulus griseus
Outline: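 Cells were then exposed to graded drug concentrations for 48 h at 37 °C, 5% CO2. MTT (1 mg/mL in PBS) was added for 3 h, and formazan was dissolved in DMSO and read at 570/630 nm. IC50 came from nonlinear regression versus drug-free wells.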

[8] = In vitro hemolytic concentration on uninfected erythrocytes.; type: functional, Homo sapiens
Outline: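 Washed A+ human erythrocytes were held at 1.5% hematocrit in RPMI 1640 with 10% human serum, 25 mM HEPES and 25 mM NaHCO3. Drug (2 mM to 1 μM final, triplicate) was added for 42 h at 37 °C under 10% O2/6% CO2. Released hemoglobin in supernatant was measured with TMB/H2O2 at 455 nm. HC50 is relative to 5% saponin lysis, by nonlinear regression.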

Plasmodium falciparum [9] = assay: Accumulation coefficient of chloroquine at 1 uM-10 uM of DEEA against Plasmodium falciparum W2; Range is from 14-56; type: functional; outline: as §1
[10] = Dissociation constant (pKa); type: physicochemical
Plasmodium falciparum [11] = assay: Accumulation coefficient of chloroquine at 1 uM-10 uM of DEEA against Plasmodium falciparum W2; Range is from 50-66; type: functional; outline: as §1
Plasmodium falciparum [12] = assay: Accumulation coefficient of chloroquine at 1 uM-10 uM of DEEA against Plasmodium falciparum W2;Range is from 16-25; type: functional; outline: as §1
Plasmodium falciparum [13] = assay: Concentration required to reduce chloroquine IC50 by 50%; Antagonist; type: functional, organism-based; outline: as §2
Plasmodium falciparum [14] = assay: Accumulation coefficient of chloroquine at 1 uM-10 uM of DEEA against Plasmodium falciparum W2; Range is from 23-30; type: functional
Plasmodium falciparum [15] = assay: Accumulation coefficient of chloroquine at 1 uM-10 uM of DEEA against Plasmodium falciparum W2; Range is from 61-242; type: functional; outline: as §1
Plasmodium falciparum [16] = assay: Accumulation coefficient of chloroquine at 1 uM-10 uM of DEEA against Plasmodium falciparum W2; Range is from 22-29; type: functional; outline: as §1
[17] = pKa of the compound; type: physicochemical
Plasmodium falciparum [18] = assay: Accumulation coefficient of chloroquine at 1 uM-10 uM of DEEA against Plasmodium falciparum W2; Range is from 50-159; type: functional; outline: as §1
Plasmodium falciparum [19] = assay: Accumulation coefficient of chloroquine at 1 uM-10 uM of DEEA against Plasmodium falciparum W2;Range is from 30-23; type: functional; outline: as §1
Plasmodium falciparum [20] = assay: Percent reversal against Plasmodium falciparum W2 at 1 uM DEEA
Plasmodium falciparum [21] = assay: Accumulation coefficient of chloroquine at 1 uM-10 uM of DEEA against Plasmodium falciparum W2;Range is from 30-32; type: functional; outline: as §1
Plasmodium falciparum [22] = assay: Accumulation coefficient of chloroquine at 1 uM-10 um of DEEA against Plasmodium falciparum W2;Range is from 112-298; type: functional; outline: as §1
Plasmodium falciparum [23] = assay: Accumulation coefficient of chloroquine at 1 uM-10 uMof DEEA against Plasmodium falciparum W2; type: functional; outline: as §1
Plasmodium falciparum [24] = assay: Accumulation coefficient of chloroquine at 1 uM-10 uM of DEEA against Plasmodium falciparum 3D7; type: functional
Plasmodium falciparum [25] = assay: Accumulation coefficient of chloroquine at 1 uM-10 uM of DEEA against Plasmodium falciparum W2; Range is from 37-42; type: functional; outline: as §1

Row | Structure (SMILES) | IC50 (Plasmodium falciparum [1]; Plasmodium falciparum) [µM] | logP ([2]; read-out: logP) | Accumulation coefficient (Plasmodium falciparum [3]) | logD ([4]; pH 7, read-out: logD) | IC50 (Plasmodium falciparum [5]; Plasmodium falciparum) [µM] | Reversal (Plasmodium falciparum [6]) [%] | Cytotoxicity [7] [µM] | HC50 [8] [µM] | pKa [10] | also measured
1 | O=C(NCc1ccccc1)C1=CC2c3ccccc3C1c1ccccc12 | 50 | 4.41 | 46 | 4.41 | 23 | 0 | > 2000 | >2000 | – | –
2 | CC1C2c3ccccc3C(c3ccccc32)C1C[N+](C)(C)C.[I-] (stereo not drawn) | 16 | 1.32 | 192 | 1.32 | 3.5 | 37 | > 2000 | >2000 | – | –
3 | CN(C)CC1C2c3ccccc3C(c3ccccc32)C1CO (stereo not drawn) | 36 | 2.82 | – | 0.96 | 0.6 | 66 | > 2000 | >2000 | 8.86 | Accumulation coefficient (Plasmodium falciparum [9]): 56
4 | CNCC1CC2c3ccccc3C1c1ccccc12 (stereo not drawn) | 8 | 3.66 | 210 | 0.63 | 0.3 | 80 | 515 | 1090 | 10.2 | –
5 | CN(C)CC1C2c3ccccc3C(c3ccccc32)C1COC(=O)N(C)C (stereo not drawn) | 21 | 2.99 | – | 1 | 1.6 | 25 | 758 | 1563 | 8.99 | Accumulation coefficient (Plasmodium falciparum [11]): 66
6 | CN(C)C=NC(=O)C1C2c3ccccc3C(c3ccccc32)C1C(=O)N=CN(C)C (stereo not drawn) | 33 | 1.6 | – | 1.6 | 30 | 0 | 820 | >2000 | – | Accumulation coefficient (Plasmodium falciparum [12]): 25
7 | COC(=O)C1C2c3ccccc3C(c3ccccc32)C1C(=O)N(C)C (stereo not drawn) | 32 | 2.47 | – | 2.47 | – | 0 | > 2000 | >2000 | -1.65 | IC50 (Plasmodium falciparum [13]): Antagonist; Accumulation coefficient (Plasmodium falciparum [14]): 30
8 | c1ccc2c(c1)C1c3ccccc3C2C2CNCC12 (stereo not drawn) | 10 | 2.98 | 322 | 0 | 0.2 | 80 | 1110 | >2000 | 10.2 | –
9 | CN(C)CC1=CC2c3ccccc3C1c1ccccc12 | 4 | 3.68 | 53 | 2.61 | 0.5 | 65 | 1427 | 1630 | 8.04 | –
10 | CN(C)CC1=C(CN(C)C)C2c3ccccc3C1c1ccccc12 | 2.5 | 3.34 | – | 1.26 | 0.8 | 55 | 920 | >2000 | 8.66 | Accumulation coefficient (Plasmodium falciparum [15]): 242
11 | CN(C)C1CC2c3ccccc3C1c1ccccc12 (stereo not drawn) | 9.3 | 3.67 | 219 | 2 | 0.8 | 60 | > 2000 | >2000 | 8.67 | –
12 | NC(=O)C1C2c3ccccc3C(c3ccccc32)C1C(N)=O (stereo not drawn) | 44 | 0.86 | – | 0.86 | 50 | 0 | > 2000 | >2000 | -0.96 | Accumulation coefficient (Plasmodium falciparum [16]): 29
13 | NCC1C2c3ccccc3C(c3ccccc32)C1CN (stereo not drawn) | 8 | – | – | – | 12.5 | 7 | 465 | >2000 | – | logP [2]: 1.89; logD ([4]; pH 7): -3.27; pKa [17]: 10.1; Accumulation coefficient (Plasmodium falciparum [18]): 159
14 | CC1C2c3ccccc3C(c3ccccc32)C1CN(C)C (stereo not drawn) | 30 | 4.24 | 62 | 2.25 | 0.4 | 60 | 711 | 1402 | 8.99 | –
15 | CN(C)C(=O)C1=C(C(=O)N(C)C)C2c3ccccc3C1c1ccccc12 | 36.5 | 2.15 | – | 2.15 | > 50 | 0 | > 2000 | >2000 | – | Accumulation coefficient (Plasmodium falciparum [19]): 30
16 | CC1C2c3ccccc3C(c3ccccc32)C1C(=O)Nc1cccnc1 (stereo not drawn) | 164 | 3.85 | 10 | 3.85 | – | 0 | 93 | >2000 | 4.14 | –
17 | O=C(NCCCCCCCCCCNC(=O)C1=CC2c3ccccc3C1c1ccccc12)C1=CC2c3ccccc3C1c1ccccc12 | 8 | – | 34 | – | – | 0 | > 2000 | >2000 | -1.14 | logP [2]: 9.16; logD [4]: 9.16
18 | COc1ccc(CCN(C)CCCC(C#N)(c2ccc(OC)c(OC)c2)C(C)C)cc1OC (stereo not drawn) | 13.4 | – | 97 | – | 0.8 | 57 | – | 861 | 8.29 | –
19 | CN(C)C(=O)C1C2c3ccccc3C(c3ccccc32)C1C(=O)N(C)C (stereo in doubt; 4) | – | – | – | – | – | 0 | > 2000 | – | – | IC50 (Plasmodium falciparum [1]): 35.5 µM
20 | CN(C)CC1C2c3ccccc3C(c3ccccc32)C1CN(C)C (stereo in doubt; 5) | 2 | 3.41 | – | 0 | 0.25 | – | 1035 | >2000 | 9.19 | Reversal (Plasmodium falciparum [20]): 80%
21 | CN(C)C(=O)C1C2c3ccccc3C(c3ccccc32)C1C(=O)N(C)C (stereo in doubt; 17) | – | 1.7 | – | 1.7 | 9 | 3 | 1558 | >2000 | -1.34 | Accumulation coefficient (Plasmodium falciparum [21]): 32; IC50 (Plasmodium falciparum [1]): 12.4 µM
22 | CN(C)CC1C2c3ccccc3C(c3ccccc32)C1CN(C)C (stereo in doubt; 19) | – | – | – | – | – | 80 | > 2000 | – | – | IC50 (Plasmodium falciparum [1]): 4 µM; Accumulation coefficient (Plasmodium falciparum [22]): 298; IC50 (Plasmodium falciparum [5]): 0.4 µM
23 | CCN(CC)CCCC(C)Nc1ccnc2cc(Cl)ccc12 (stereo not drawn) [CHLOROQUINE] | 0.9 | – | – | – | – | 0 | – | – | – | Accumulation coefficient (Plasmodium falciparum [23]): 18; Accumulation coefficient (Plasmodium falciparum [24]): 191
24 | CNC1(C)C2CCC(C2)C1(C)C (stereo not drawn) [MECAMYLAMINE] | 91.4 | – | 45 | -0.4 | 6 | 15 | – | – | 11 | logP [2]: 2.13
25 | CC(CN1c2ccccc2Sc2ccccc21)N(C)C (stereo not drawn) [PROMETHAZINE] | 20 | 3.86 | – | 1.96 | 0.4 | 67 | 702 | 618 | 8.89 | Accumulation coefficient (Plasmodium falciparum [25]): 42
